The text below walks through data of ChEMBL document CHEMBL3792296, “Synthesis and antiproliferative activity of 9-benzylamino-6-chloro-2-methoxy-acridine derivatives as potent DNA-binding ligands and topoisomerase II inhibitors” (Eur J Med Chem, 2016).

The nature of assay [1]: Antiproliferative activity against human HCT116 cells after 48 hrs by MTT assay. It counts as functional, cell-based. The settings on record: HCT-116, 48 h. The method in brief: (§1)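 MTT assay: cells seeded at 4-8 × 10³ per well, incubated overnight at 37 °C in 5% CO₂, then given fresh medium with graded compound concentrations or equal DMSO for 48 h. MTT (5 mg/mL solution) added for a further 4 h, formazan dissolved in DMSO, absorbance read at 490 nm. Six cancer cell lines tested.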

The test system of assay [2] is CCRF-CEM. Put plainly: Antiproliferative activity against human CCRF-CEM cells after 48 hrs by MTT assay. It counts as functional, cell-based. The gist of the method: as §1
In general terms: Tetrazolium assays rely on reduction of a dye to a coloured formazan, in cell work by metabolically active cells.

Assay [3] addresses T1, DNA topoisomerase 1 (Homo sapiens) (UniProt P11387).
T1 sequence (whole entry): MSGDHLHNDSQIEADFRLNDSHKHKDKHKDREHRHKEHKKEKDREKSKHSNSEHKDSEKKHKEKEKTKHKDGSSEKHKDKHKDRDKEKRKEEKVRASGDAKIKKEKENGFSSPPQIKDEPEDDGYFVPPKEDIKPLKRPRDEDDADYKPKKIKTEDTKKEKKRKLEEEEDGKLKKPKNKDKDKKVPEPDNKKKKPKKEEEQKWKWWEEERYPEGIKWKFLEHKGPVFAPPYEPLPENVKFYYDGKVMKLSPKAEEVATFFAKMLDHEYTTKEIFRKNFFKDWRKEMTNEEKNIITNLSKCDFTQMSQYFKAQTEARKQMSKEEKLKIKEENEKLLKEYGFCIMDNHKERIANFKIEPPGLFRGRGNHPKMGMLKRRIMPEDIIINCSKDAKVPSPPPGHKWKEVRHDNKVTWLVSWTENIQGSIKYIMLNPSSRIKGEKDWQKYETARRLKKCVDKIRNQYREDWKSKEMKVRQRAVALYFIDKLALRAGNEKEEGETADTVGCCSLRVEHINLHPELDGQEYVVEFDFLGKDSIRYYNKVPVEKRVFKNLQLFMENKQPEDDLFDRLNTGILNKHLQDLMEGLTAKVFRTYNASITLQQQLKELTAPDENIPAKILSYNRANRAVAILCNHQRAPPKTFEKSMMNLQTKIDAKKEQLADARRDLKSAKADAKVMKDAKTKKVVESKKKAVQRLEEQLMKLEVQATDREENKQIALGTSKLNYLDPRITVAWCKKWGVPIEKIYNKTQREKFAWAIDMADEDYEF
Put plainly: Inhibition of human topoisomerase 1 assessed as reduction in enzyme-mediated relaxation of supercoiled pBR322 DNA at 50 to 100 uM after 10 to 15 mins by agarose gel electrophoresis. The method in brief: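 Relaxation of 500 ng supercoiled pBR322 by 1 unit human Topo I or Topo IIα, with or without compound, in 20 µL reaction buffer at 37 °C for 10-15 min. Reactions stopped with loading buffer, run on 0.8% agarose in TAE at 80 V for 30 min. Gels stained with ethidium bromide 2.5 µg/mL and viewed under UV.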

For assay [4], the system named is Calf thymus DNA. Kind of assay: Binding affinity to calf thymus DNA at 10 uM spectrofluorimetric analysis. Type of assay: nucleic-acid assay. To be noted: Bos taurus. The method in brief: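 Compound at 10 µM final in 10 mM Tris-HCl, pH 7.4, titrated with ctDNA at 0-64 µM final. Emission recorded 420-750 nm with excitation at 400 nm using a xenon arc lamp source. Quenching constant K derived by Stern-Volmer fit, F₀/F = 1 + K[Q], where [Q] is the DNA concentration.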

In assay [5] the test system is Calf thymus DNA. Kind of assay: Binding affinity to calf thymus DNA assessed as hypochromicity change at 10 uM after 5 mins by UV-vis spectrophotometry relative to control. It counts as nucleic-acid assay. The settings on record: Bos taurus. The gist of the method:
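ctDNA at 0-44 µM is added to compound at 10 µM final in Tris-HCl buffer (pH 7.4). UV-vis absorption spectra are recorded after 5 min standing. The binding constant K_b is taken from a plot of absorption data against DNA concentration.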

The test system of assay [6] is A549. Put plainly: Induction of apoptosis in human A549 cells assessed as early apoptotic cells at 10 uM after 36 hrs by Annexin V-FITC/propidium iodide staining based FACS analysis (reference value: 0.29%). It counts as functional. The gist of the method: (§2)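 A549 cells seeded at 2 × 10⁵ per well, incubated overnight, then treated at 0, 5 or 10 µM. The legend gives 36 or 48 h; the methods section states 24 h. Annexin V-FITC/PI kit staining followed by flow cytometry. Early and late apoptotic cells expressed as cumulative percentage relative to control.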
For orientation: A flow cytometer gives signals particle by particle.

Assay [7] relates to A549. Kind of assay: Induction of apoptosis in human A549 cells assessed as late apoptotic cells at 5 uM after 36 hrs by Annexin V-FITC/propidium iodide staining based FACS analysis (reference value: 0.29%). Type of assay: functional. The gist of the method:
as §2

In assay [8] the test system is A549. Kind of assay: Induction of apoptosis in human A549 cells assessed as late apoptotic cells at 10 uM after 36 hrs by Annexin V-FITC/propidium iodide staining based FACS analysis (reference value: 0.29%). It counts as functional. The method in brief: as §2
The subject of assay [9] is A549. Put plainly: Induction of apoptosis in human A549 cells assessed as early apoptotic cells at 5 uM after 48 hrs by Annexin V-FITC/propidium iodide staining based FACS analysis (reference value: 0.94%). It counts as functional. The gist of the method:
as §2

The subject of assay [10] is A549. Put plainly: Induction of apoptosis in human A549 cells assessed as late apoptotic cells at 5 uM after 48 hrs by Annexin V-FITC/propidium iodide staining based FACS analysis (reference value: 0.62%). Type of assay: functional. The gist of the method: as §2
Assay [11] relates to A549. Put plainly: Induction of apoptosis in human A549 cells assessed as late apoptotic cells at 10 uM after 48 hrs by Annexin V-FITC/propidium iodide staining based FACS analysis (reference value: 0.62%). It counts as functional. The method in brief: as §2
Assay [12] relates to A549. Put plainly: Induction of apoptosis in human A549 cells assessed as increase in expression of cleaved caspase 7 at 1 to 2.5 uM after 48 hrs by Western blot analysis. Type of assay: functional, cell-based. The method in brief: (§3)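 A549 cells grown to 80% confluency, treated with graded concentrations for 48 h, then lysed in Tris-HCl/NaCl/Triton X-100 buffer with protease inhibitors. 40 µg protein resolved on 12 or 15% SDS-PAGE and blotted to PVDF. Primary antibodies used at 1:1000 for 6-8 h, HRP anti-rabbit at 1:2000 for 2 h, ECL detection, β-actin as loading control.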
In general terms: Immunoblotting shows a protein as a band on a membrane.

Assay [13] concerns A549. Put plainly: Induction of apoptosis in human A549 cells assessed as increase in expression of cleaved caspase 9 at 1 to 2.5 uM after 48 hrs by Western blot analysis. Type of assay: functional, cell-based. The gist of the method:
as §3

In assay [14] the test system is A549. Kind of assay: Cell cycle arrest in human A549 cells assessed as accumulation at G0/G1 phase at 0.5 uM after 36 hrs by propidium iodide staining based flow cytometry (reference value: 61.65%). It counts as functional.
Assay [15] relates to A549. Kind of assay: Cell cycle arrest in human A549 cells assessed as accumulation at G0/G1 phase at 1 uM after 36 hrs by propidium iodide staining based flow cytometry (reference value: 61.65%). Type of assay: functional.
Assay [16] relates to A549. Kind of assay: Cell cycle arrest in human A549 cells assessed as accumulation at S phase at 1 uM after 36 hrs by propidium iodide staining based flow cytometry (reference value: 30.73%). Type of assay: functional.
The test system of assay [17] is A549. Put plainly: Cell cycle arrest in human A549 cells assessed as accumulation at S phase at 5 uM after 36 hrs by propidium iodide staining based flow cytometry (reference value: 30.73%). Type of assay: functional.
Assay [18] deals with A549. Kind of assay: Cell cycle arrest in human A549 cells assessed as accumulation at G2/M phase at 5 uM after 36 hrs by propidium iodide staining based flow cytometry (reference value: 7.62%). It counts as functional.
The test system of assay [19] is A549. Put plainly: Cell cycle arrest in human A549 cells assessed as accumulation at G2/M phase after 36 hrs by propidium iodide staining based flow cytometry. It counts as functional.

Activity calls are given as the source filed them. The calls are words filed in the database; no cut-off is given here.

Usually IC50 stands for the concentration at which inhibition is half-maximal.

In the case of `COc1ccc(CNc2c3ccc(Cl)cc3nc3ccc(OC)cc23)cc1`, the IC50 in assay [1] worked out at 6.32 µM; in [2], 2.54 µM. Also, the inhibition result in [3] was “Active”. The compound further yielded a KSV in assay [4] of 1.02 ×10⁵ /M. The Activity in assay [5] amounted to 60%; in assay [6] it was 3.24%; in [7] it was 10.47%; in [8], 88.13%; in assay [9], 4.23%; in assay [10], 21.23%. In addition, the Activity in [11] is reported as 82.46%; in [14] it was 61.48%; in [15], 60.83%; in assay [16] it was 29.55%; in assay [17] it was 21.45%; in [18], 16.52%. The Activity entry in [19] is “Dose-dependent effect”. In addition, the outcome in [12] and in assay [13] was Active.
